Assays:
Cannabinoid receptor 2 [1] = target: T1, Cannabinoid receptor 2 (Homo sapiens, UniProt P34972); assay: Binding affinity was determined for Cannabinoid receptor 2
Outline: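 Radioligand displacement on P2 membrane preparations, filtration method. Test compounds kept as 1 mg/mL stocks in absolute ethanol at -20 °C.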

Cannabinoid receptor 1 [2] = target: T2, Cannabinoid receptor 1 (Homo sapiens, UniProt P21554); assay: Binding affinity was determined for Cannabinoid receptor 1
[3] = target: Cannabinoid receptor (Homo sapiens) (UniProt P34972+P21554); assay: Ratio of Ki of CB1 receptor to that of CB2 receptor; type: protein assay
Cannabinoid receptor 2 [4] = target: T1, Cannabinoid receptor 2; assay: Binding affinity was determined for cannabinoid receptor 2
Outline: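 Radioligand displacement on P2 membrane preparations, filtration method. Test compounds kept as 1 mg/mL stocks in absolute ethanol at -20 °C. Displacement curves came from incubating the drugs with 1 nM [³H][…].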

Cannabinoid receptor 1 [5] = target: T2, Cannabinoid receptor 1; assay: Compound was tested for inhibition of Adenylyl cyclase in cannabinoid receptor 1 (CB1).

T1 sequence (P34972 whole entry): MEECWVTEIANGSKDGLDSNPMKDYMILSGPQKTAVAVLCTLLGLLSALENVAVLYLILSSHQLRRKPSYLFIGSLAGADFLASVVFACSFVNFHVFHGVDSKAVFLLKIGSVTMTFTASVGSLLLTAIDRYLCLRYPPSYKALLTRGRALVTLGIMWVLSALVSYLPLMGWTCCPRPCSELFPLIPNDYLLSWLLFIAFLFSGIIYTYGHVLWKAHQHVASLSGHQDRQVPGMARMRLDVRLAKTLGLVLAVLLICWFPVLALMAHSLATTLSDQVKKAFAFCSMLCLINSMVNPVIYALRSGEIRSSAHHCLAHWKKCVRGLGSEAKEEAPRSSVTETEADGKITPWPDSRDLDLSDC
T2 sequence (P21554 whole entry): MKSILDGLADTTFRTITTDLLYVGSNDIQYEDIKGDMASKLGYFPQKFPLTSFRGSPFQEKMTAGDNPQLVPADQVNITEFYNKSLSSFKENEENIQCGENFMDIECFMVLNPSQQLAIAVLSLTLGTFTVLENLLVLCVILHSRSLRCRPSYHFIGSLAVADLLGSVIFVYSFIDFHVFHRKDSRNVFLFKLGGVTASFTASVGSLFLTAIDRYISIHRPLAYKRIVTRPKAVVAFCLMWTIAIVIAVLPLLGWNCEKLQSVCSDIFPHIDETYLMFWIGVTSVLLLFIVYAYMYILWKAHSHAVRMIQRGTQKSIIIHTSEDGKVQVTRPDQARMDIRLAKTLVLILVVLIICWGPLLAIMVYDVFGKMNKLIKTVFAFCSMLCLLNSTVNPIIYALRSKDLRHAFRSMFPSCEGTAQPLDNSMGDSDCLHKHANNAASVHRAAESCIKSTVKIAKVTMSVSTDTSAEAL
Cannabinoid receptor (Homo sapiens), sequence (P21554 whole entry, looked up): as the sequence (P21554 whole entry) above
Cannabinoid receptor (Homo sapiens), sequence (P34972 whole entry, looked up): as the sequence (P34972 whole entry) above

## CCCCCCOC(=O)c1ccc2c(c1)-c1c(OC)cc(C(C)(C)CCCCCC)cc1OC2(C)C
Cannabinoid receptor 2 [1]
  Ki: > 10000 nM
Cannabinoid receptor 1 [2]
  Ki: > 10000 nM

## CCCCCCC(C)(C)c1cc(OC)c2c(c1)OC(C)(C)c1ccc(C(=O)OC(C)C)cc1-2
Cannabinoid receptor 2 [1]
  Ki: > 10000 nM
Cannabinoid receptor 1 [2]
  Ki: > 10000 nM

## CCCCCCC(C)(C)c1ccc(-c2cc(C)ccc2C(C)C)c(O)c1
Cannabinoid receptor 1 [2]
  Ki: 33 nM
[3]
  Ratio: 10

## CCCCCCC(C)(C)c1ccc2c(c1)OC(C)(C)c1ccc(C)cc1-2
Cannabinoid receptor 2 [1]
  Ki: 167 nM
Cannabinoid receptor 1 [2]
  Ki: 434 nM
[3]
  Ratio: 2.6

## CCCCCCC(C)(C)c1ccc2c(c1)OC(C)(C)c1ccc(C(=O)OC)cc1-2
Cannabinoid receptor 2 [1]
  Ki: 276 nM
Cannabinoid receptor 1 [2]
  Ki: 558 nM
[3]
  Ratio: 2

## CCCCCCC(C)(C)c1cc(O)c2c(c1)OC(C)(C)c1ccc(C)cc1-2
Cannabinoid receptor 2 [4]
  Ki: 2.24 nM
Cannabinoid receptor 1 [2]
  Ki: 1 nM
Cannabinoid receptor 1 [5]
  Ki: 2 nM
[3]
  Ratio: 0.4

## CCCC(C)(C)c1ccc(-c2cc(C)ccc2C(C)C)c(O)c1
Cannabinoid receptor 1 [2]
  Ki: 875 nM
[3]
  Ratio: 7.7

## CCCCCCC(C)(C)c1cc(OC)c2c(c1)OC(C)(C)c1ccc(C)cc1-2
Cannabinoid receptor 2 [1]
  Ki: 286 nM
Cannabinoid receptor 1 [2]
  Ki: 681 nM
[3]
  Ratio: 2.4

## CCCCCCC(C)(C)c1cc(O)c2c(c1)OC(C)(C)c1ccc(C(=O)OC)cc1-2
Cannabinoid receptor 2 [1]
  Ki: 3.8 nM
Cannabinoid receptor 1 [2]
  Ki: 14 nM
[3]
  Ratio: 3.7

## CCCCCCC(C)(C)c1ccc2c(c1)OC(C)(C)c1ccc(CO)cc1-2
Cannabinoid receptor 2 [1]
  Ki: 1 nM
Cannabinoid receptor 1 [2]
  Ki: 2 nM
[3]
  Ratio: 2

## CCCCCCC(C)(C)c1cc(OC)c2c(c1)OC(C)(C)c1ccc(C(=O)OCc3ccc4ccccc4c3)cc1-2
Cannabinoid receptor 2 [1]
  Ki: > 10000 nM
Cannabinoid receptor 1 [2]
  Ki: > 10000 nM

## CCCC(C)(C)c1cc(O)c2c(c1)OC(C)(C)c1ccc(C)cc1-2
Cannabinoid receptor 2 [1]
  Ki: 6 nM
Cannabinoid receptor 1 [2]
  Ki: 42 nM
[3]
  Ratio: 7

## CCCC(C)(C)c1ccc2c(c1)OC(C)(C)c1ccc(C(=O)OC)cc1-2
Cannabinoid receptor 2 [1]
  Ki: 611 nM
Cannabinoid receptor 1 [2]
  Ki: > 10000 nM
[3]
  Ratio: > 16.4

## CCCCCCC(C)(C)c1cc(OC)c2c(c1)OC(C)(C)c1ccc(C(=O)OCc3ccccc3)cc1-2
Cannabinoid receptor 2 [1]
  Ki: > 10000 nM
Cannabinoid receptor 1 [2]
  Ki: > 10000 nM

## CCCCCCC(C)(C)c1cc(OC)c2c(c1)OC(C)(C)c1ccc(C(=O)OC)cc1-2
Cannabinoid receptor 2 [1]
  Ki: 529 nM
Cannabinoid receptor 1 [2]
  Ki: > 10000 nM
[3]
  Ratio: > 18.9

## CCCCCCC(C)(C)c1cc(O)c2c(c1)OC(C)(C)c1ccc(CO)cc1-2
Cannabinoid receptor 1 [2]
  Ki: 0.1 nM
[3]
  Ratio: 0.5

## CCCC(C)(C)c1ccc2c(c1)OC(C)(C)c1ccc(CO)cc1-2
Cannabinoid receptor 2 [1]
  Ki: 67 nM
[3]
  Ratio: 3

## CCCCCCC(C)(C)c1cc(OC)c2c(c1)OC(C)(C)c1ccc(C(=O)OCCC)cc1-2
Cannabinoid receptor 2 [1]
  Ki: 214 nM
Cannabinoid receptor 1 [2]
  Ki: 1730 nM
[3]
  Ratio: 8.1
